Calls of active or inactive are those of the source.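 Rule for the calls, unless noted: active = fluorescence slope higher than the sample average by over 3 SD (cut at about -0.22 in these data, passing the limit was not always enough); inactive = the rest.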
Experiments:
[1] = inhibitors of TNFa-induced NFkB p65 translocation, primary screen, imaging, HUVEC, MLSMR starter and 10KST1 sets (AID 438;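 active = inhibition above 20% together with a positive visual image hit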;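 note: compound added about 3h40 before a 20 min TNFalpha stimulation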;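 for inhibition: signal is the nuclear over cytoplasmic p65 intensity ratio per well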); settings: HUVEC TNFa-induced p65 nuclear translocation; cell count: measured here: nuclei count (cytotoxicity indicator), at 2.08 µM; inhibition: at 2 µM, stronger effect = higher value, 0% TNFa-plus-vehicle, 100% no-TNFa wells
[2] = inhibitors of mutant huntingtin aggregation, primary screen, imaging, exon1htt(103Q)mCFP cells, high-content imaging (AID 483;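 active = visual image review flags a hit and inhibition of aggregation exceeds 20%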;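 note: compound exposure lasted 3 days before fixation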;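 for nuclei count: percent of the per-plate median nuclei count of sample wells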); settings: exon1htt(103Q)mCFP cell line, aggregate imaging, at 2 µM; inhibition of aggregation: stronger effect = higher value; nuclei count: measured here: cell count, toxicity
[3] = inhibitors of E-selectin induction by TNFa, primary screen, imaging, HUVEC, immunofluorescence, MLSMR starter and 10KST1 sets (AID 487;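 active = visually confirmed hit in the image check and inhibition above 20%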;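 for inhibition: signal is fraction of cell area covered by stained E-selectin grains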;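 for nuclei count: 100% = median nuclei count of all wells on the same plate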); settings: HUVEC TNFalpha-induced E-selectin immunofluorescence imaging, at 2 µM; inhibition: stronger effect = higher value; nuclei count: measured here: cell number, toxicity
[4] = target: Voltage-gated potassium channel subunit beta-2 (Rattus norvegicus) (UniProt P62483); experiment: KvBeta enzyme negative modulators, primary screen, biochemical, NADPH fluorescence (AID 622); settings: recombinant KvBeta, 4-cyanobenzaldehyde reduction, at 10 µM, stronger effect = higher value;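 note: slope of raw intensity against log time taken from 70 to 1610 s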
[5] = target: Voltage-gated potassium channel subunit beta-2 (Rattus norvegicus) (UniProt P62483); experiment: KvBeta positive modulators, primary screen, biochemical, NADPH fluorescence (AID 623;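 active = NADPH fluorescence slope more negative than the mean of all samples by about 3 SD, 99.7% confidence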;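 note: fluorescence intensity change per second fitted from 20 to 320 s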); settings: Recombinant KvBeta, NADPH fluorescence decrease slope, 10 min; at 10 µM; stronger effect = lower value
[6] = target: Muscarinic acetylcholine receptor M4 (Homo sapiens) (UniProt P08173); experiment: compounds altering M4/GIRK thallium flux, either direction, primary screen, M4 allosteric agonist project, cell-based, HEK293 M4/GIRK, BTC-AM (AID 625;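 active = fluorescence slope after compound addition differing from the mean of all tested samples at 99.7% confidence, mostly higher but some lower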;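 note: thallium influx through GIRK channels coupled to M4 in HEK293 cells with BTC-AM dye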); settings: at 10 µM, actives lie on both sides
Method in brief: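 Assay system: HEK293 cells with M4 receptor and GIRK channels / Controls: carbachol and DMSO controls / Schedule: 1 h dye loading, 2 min kinetic read / Technique: kinetic fluorescence with BTC-AM dye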

[7] = inhibitors of Sendai virus-induced IRF3 signaling, primary screen, TLR/RLR signaling modifier project, cell-based, Sendai virus stimulus, luciferase, 10K MLSCN set (AID 602276;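 active = inhibition at or above 50% at 10 µM; inactive = inhibition below 50%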;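 note: firefly luciferase from ISG56 promoter only with Renilla not read in this screen; 0% = Sendai virus plus DMSO and 100% = medium plus DMSO without virus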); settings: HEK293 RL24 IRF3 luciferase reporter, at 10 µM, stronger effect = higher value
[8] = inhibitors of poly I:C-induced TLR3 signaling, primary screen, cell-based, poly I:C stimulus, luciferase, 10K MLSCN set (AID 602277;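 active = inhibition of the reporter signal at or above 50%; inactive = inhibition below 50%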); settings: HEK293-TLR3 RL24 IRF3 luciferase reporter, at 10 µM, stronger effect = higher value

Sequence of Muscarinic acetylcholine receptor M4 (Homo sapiens) (P08173 whole entry, looked up): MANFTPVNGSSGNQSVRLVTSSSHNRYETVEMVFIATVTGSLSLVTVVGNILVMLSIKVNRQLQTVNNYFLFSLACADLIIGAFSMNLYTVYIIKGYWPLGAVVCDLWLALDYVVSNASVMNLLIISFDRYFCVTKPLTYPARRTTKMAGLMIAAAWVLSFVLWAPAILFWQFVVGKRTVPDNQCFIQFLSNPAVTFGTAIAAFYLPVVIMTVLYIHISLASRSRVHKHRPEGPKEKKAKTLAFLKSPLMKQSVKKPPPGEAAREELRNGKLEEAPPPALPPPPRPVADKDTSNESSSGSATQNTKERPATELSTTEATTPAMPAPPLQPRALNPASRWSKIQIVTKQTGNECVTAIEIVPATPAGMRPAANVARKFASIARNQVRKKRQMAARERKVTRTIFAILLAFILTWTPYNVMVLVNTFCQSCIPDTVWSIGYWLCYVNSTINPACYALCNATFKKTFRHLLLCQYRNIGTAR
Sequence of Voltage-gated potassium channel subunit beta-2 (Rattus norvegicus) (P62483 whole entry, looked up): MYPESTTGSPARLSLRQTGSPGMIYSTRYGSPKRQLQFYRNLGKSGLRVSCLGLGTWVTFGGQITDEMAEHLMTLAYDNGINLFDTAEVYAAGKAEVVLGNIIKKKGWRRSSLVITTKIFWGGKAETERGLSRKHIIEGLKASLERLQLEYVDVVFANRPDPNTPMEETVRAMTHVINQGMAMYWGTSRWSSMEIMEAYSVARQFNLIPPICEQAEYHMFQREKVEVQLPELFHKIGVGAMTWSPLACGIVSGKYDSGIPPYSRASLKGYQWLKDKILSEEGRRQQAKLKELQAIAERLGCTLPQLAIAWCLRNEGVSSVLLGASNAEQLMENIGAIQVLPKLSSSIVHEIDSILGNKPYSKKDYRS

Row | SMILES | cell count [1] | inhibition [1] | inhibition of aggregation [2] | nuclei count [2] [%] | inhibition [3] | nuclei count [3] [%] | fluorescence slope [4] | NADPH fluorescence slope [5] | fluorescence slope [6] | inhibition [7] | inhibition [8]
1 | CCc1cc(-c2[nH]ncc2-c2ccc3c(c2)OCO3)c(O)cc1O | 511 | 0.5% (inactive) | 26% (inactive) | 97.8 | -11.5% (inactive) | 111 | -0.572 (inactive) | 3.5e-05 (inactive) | 0.00533 (inactive) | 14% (inactive) | -66.6% (inactive)
2 | N#CCSCC(=O)Nc1ccc(F)cc1 | 511 | 4.1% (inactive) | -5.3% (inactive) | 108 | 10.5% (inactive) | 99.2 | -0.462 (inactive) | -5.6e-05 (inactive) | 0.00474 (inactive) | 13.5% (inactive) | 26.3% (inactive)
3 | Cc1ccc(NC2c3ncccc3C(=O)N2C2CCCCC2)cc1C (centres undefined) | 465 | 0.7% (inactive) | -11.9% (inactive) | 119 | -28% (inactive) | 102 | -0.276 (inactive) | -8.5e-06 (inactive) | 0.00562 (inactive) | 1.86% (inactive) | 7.53% (inactive)
4 | O=C(CN1CCC(n2nnc3cc(F)ccc32)CC1)Nc1ccc2c(c1)CCC2 | 590 | -57.1% (inactive) | -14.1% (inactive) | 112 | -84.4% (inactive) | 108 | -0.364 (inactive) | -1.5e-05 (inactive) | 0.00687 (inactive) | 14.8% (inactive) | 1.94% (inactive)
5 | Cc1cc(SCC(N)=O)nc(SCC(=O)c2ccccc2)n1 | 584 | -3.3% (inactive) | -8.2% (inactive) | 105 | 16.8% (inactive) | 91.6 | -0.585 (inactive) | -5.2e-05 (inactive) | 0.00307 (inactive) | 10.5% (inactive) | 21% (inactive)
6 | COc1ccc(CN(C(=O)c2ccccc2OC)C2CCS(=O)(=O)C2)cc1 (centres undefined) | 452 | 2.2% (inactive) | 23% (inactive) | 75 | 13.1% (inactive) | 109 | -0.58 (inactive) | -7.5e-05 (inactive) | 0.00303 (inactive) | 14.2% (inactive) | 23.7% (inactive)
7 | NS(=O)(=O)c1ccc(NCc2c(F)cccc2Cl)cc1 | 300 | -3% (inactive) | 36.6% (inactive) | 79.8 | 38.8% (inactive) | 99.4 | -0.515 (inactive) | -0.000161 (inactive) | 0.00288 (inactive) | 8.08% (inactive) | -2.77% (inactive)
8 | COc1ccc2nc(NC(=O)C(NS(=O)(=O)c3cccs3)C(C)C)sc2c1 (centres undefined) | 365 | 0.9% (inactive) | -16.1% (inactive) | 97.8 | -222% (inactive) | 104 | -0.532 (inactive) | 1.5e-05 (inactive) | 0.00546 (inactive) | 17.4% (inactive) | 21% (inactive)
9 | Cc1ccc(C2N(c3ccc(Cl)c(Cl)c3)C(=O)C3CCCN32)o1 (centres undefined) | 495 | -1.5% (inactive) | 7.9% (inactive) | 98.2 | -11.2% (inactive) | 97 | -0.561 (inactive) | -2e-05 (inactive) | 0.0047 (inactive) | 16.9% (inactive) | 18.1% (inactive)
10 | O=C(C1CCC1)N1CCc2cc(S(=O)(=O)Nc3ccc4c(c3)OCO4)ccc21 | 606 | 10.1% (inactive) | 18.8% (inactive) | 92 | 3.5% (inactive) | 137 | -0.391 (inactive) | -6.2e-05 (inactive) | 0.0066 (inactive) | 7.48% (inactive) | 13.6% (inactive)
11 | C=CCn1c(SCc2ccc3nonc3c2)nnc1-c1cccs1 | 644 | -14% (inactive) | 3.4% (inactive) | 91.6 | 13.9% (inactive) | 92.9 | -0.384 (inactive) | 4.9e-05 (inactive) | 0.00442 (inactive) | 15% (inactive) | 17.7% (inactive)
12 | COC(=O)c1ccccc1NC(=O)CSc1nnnn1C1CCCCC1 | 309 | -3.7% (inactive) | -19.4% (inactive) | 108 | -39.4% (inactive) | 81.2 | -0.545 (inactive) | -3.8e-05 (inactive) | 0.00503 (inactive) | 3.68% (inactive) | 20.1% (inactive)
13 | COc1ccccc1N1CCN(C(=O)c2ccc3nc(-c4ccco4)c(-c4ccco4)nc3c2)CC1 | 570 | -15.9% (inactive) | 5.2% (inactive) | 136 | -44.3% (inactive) | 115 | -0.324 (inactive) | 3.6e-06 (inactive) | 0.005 (inactive) | 16.2% (inactive) | 8.44% (inactive)
14 | CCOc1ccc(CCNC(=O)CCc2nc(-c3ccc(OC)cc3)no2)cc1OCC | 322 | -3.5% (inactive) | 1.2% (inactive) | 87.7 | -64.9% (inactive) | 146 | -0.529 (inactive) | 3.2e-05 (inactive) | 0.00633 (inactive) | 12.2% (inactive) | 12.3% (inactive)

From PubChem BioAssay
